According to ChEMBL document CHEMBL3779858, “Design, synthesis and Structure-activity relationship studies of new thiazole-based free fatty acid receptor 1 agonists for the treatment of type 2 diabetes” (Eur J Med Chem, 2016):
Active and inactive are the calls of the source. The calls are words filed in the database; no cut-off is given here.

Key:
[1] = biological target: T1, Free fatty acid receptor 1 (Homo sapiens, UniProt O14842); assay: Agonist activity at human FFA1 receptor expressed in CHO cells assessed as Ca2+ influx at 100 nM by FLIPR assay; assay type: functional, cell-based
In short: (§1)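 Human FFA1 stably expressed in CHO cells, seeded at 15K/well and grown 16 h at 37 °C, 5% CO2. Cells loaded 1 h at 37 °C with Fluo 4-AM (2.5 µg/mL), 2.5 mmol/L probenecid and 0.1% fatty acid-free BSA. Single screening concentration as listed. Ca2+ flux read on FLIPR Tetra and expressed as % of the 10 µM γ-linolenic acid response after vehicle subtraction. Mean of three independent experiments.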

[2] = biological target: T1, Free fatty acid receptor 1; assay: Agonist activity at human FFA1 receptor expressed in CHO cells assessed as Ca2+ influx at 300 nM by FLIPR assay; assay type: functional, cell-based; in short: as §1
[3] = biological target: T1, Free fatty acid receptor 1; assay: Agonist activity at human FFA1 receptor expressed in CHO cells assessed as Ca2+ influx by FLIPR assay; assay type: functional, cell-based
In short: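 Ca2+ flux assay in CHO cells stably expressing human FFA1: seeded at 15K/well and grown 16 h, then Fluo 4-AM loaded 1 h at 37 °C with probenecid and fatty acid-free BSA. Compounds tested at various concentrations. Response normalized to vehicle (0%) and 10 µM γ-linolenic acid (100%). EC50 from concentration–response fitting, mean of three determinations.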

Mus musculus [4] = assay: Antidiabetic activity in overnight fasted ICR mouse assessed as decrease in blood glucose level at […], po administered 30 mins prior to glucose challenge measured after 15 to 120 mins by OGTT method; assay type: functional, organism-based; conditions: 38 umol/kg
In short: (§2)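 Male ICR mice, 10 weeks old, 18-22 g, fasted overnight (12 h), n = 6 per group. Single oral dose in 0.5% CMC-Na vehicle (10 mL/kg), […] for the reference compound (20 mg/kg) and for the test compounds. Oral glucose load (30%, 3 g/kg) given 30 min later. Tail blood glucose measured by test strip at -30, 0, 15, 30, 45, 60 and 120 min. AUC0-2h also derived. Mean ± SEM.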

Mus musculus [5] = assay: Antidiabetic activity in overnight fasted ICR mouse assessed as decrease in plasma glucose AUC at […], po administered 30 mins prior to glucose challenge measured after 15 to 120 mins by OGTT method; assay type: functional, organism-based; in short: as §2
Mus musculus [6] = assay: Hepatotoxicity in ICR mouse assessed as aspartate aminotransferase levels in serum at 30 mg/kg qd administered through oral gavage for 30 days (reference value: 133.1 +/- 13.1 IU/L); assay type: toxicity, organism-based; conditions: in vivo, 720 h
Mus musculus [7] = assay: Toxicity in overnight fasted ICR mouse assessed as hypoglycemic effect at 60 mg/kg, po after 30 to 120 mins […]; assay type: organism-based; conditions: in vivo
In short: (§3)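 Fasting hypoglycemia test without a glucose load: male ICR mice, 10 weeks old, fasted overnight, 3 groups of n = 6. Single oral dose of 60 mg/kg test compound, 15 mg/kg glibenclamide or 0.5% CMC-Na vehicle. Tail-vein blood glucose measured by test strip at 0, 30, 60, 90, 120 and 180 min. Mean ± SEM.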

Mus musculus [8] = assay: Antihyperglycemic activity in overnight fasted STZ-induced type 2 dibetic C57BL/6 mouse assessed as decrease in blood glucose level at 30 mg/kg, po administered 30 mins prior to glucose challenge measured after 15 to 120 mins by OGTT method; assay type: functional, organism-based
In short: (§4)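 Male C57BL/6 mice fed a 45%-fat diet for 4 weeks, given STZ i.p. (80 mg/kg), then high-fat diet for 4 more weeks. Fasting glucose of 11.1 mmol/L or higher taken as diabetic. After a 12 h fast, n = 6 per group, with a normal-mouse control group. Oral dose in 0.5% CMC-Na, then oral glucose (20%, 2 g/kg) 30 min later. Strip glucose at -30 to 120 min.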

Mus musculus [9] = assay: Hepatotoxicity in ICR mouse assessed as total bilirubin levels in serum at 30 mg/kg qd administered through oral gavage for 30 days (reference value: 4.1 +/- 0.4 IU/L); assay type: toxicity, organism-based; conditions: in vivo, 720 h
Mus musculus [10] = assay: Antidiabetic activity in overnight fasted po dosed ICR mouse assessed as decrease in blood glucose level administered 30 mins prior to glucose challenge measured after 15 to 120 mins by OGTT method; assay type: functional, organism-based; in short: as §2
Mus musculus [11] = assay: Hepatotoxicity in ICR mouse assessed as alanine aminotransferase levels in serum at 30 mg/kg qd administered through oral gavage for 30 days (reference value: 35 +/- 4.3 IU/L); assay type: toxicity, organism-based; conditions: in vivo, 720 h
Mus musculus [12] = assay: Antidiabetic activity in overnight fasted ICR mouse assessed as decrease in blood glucose level at 60 mg/kg, po administered 30 mins prior to glucose challenge measured after 60 mins by OGTT method; assay type: functional, organism-based
In short: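 Dose–response OGTT in male ICR mice, 10 weeks old, fasted 12 h, 5 groups of n = 6. Oral doses of 10, 30 or 60 mg/kg, or reference at 20 mg/kg, in 0.5% CMC-Na. Glucose (30%, 3 g/kg) given orally 30 min after dosing. Tail-blood glucose read by test strip at -30, 0, 15, 30, 45, 60 and 120 min. Mean ± SEM.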

Mus musculus [13] = assay: Toxicity in overnight fasted ICR mouse assessed as hypoglycemic effect at 15 mg/kg, po after 30 to 120 mins […]; assay type: organism-based; conditions: in vivo; in short: as §3
Mus musculus [14] = assay: Antidiabetic activity in overnight fasted ICR mouse assessed as decrease in blood glucose level at 20 mg/kg, po administered 30 mins prior to glucose challenge measured after 15 to 120 mins by OGTT method; assay type: functional, organism-based; in short: as §2
Mus musculus [15] = assay: Hepatotoxicity in ICR mouse assessed as aspartate aminotransferase levels in serum at 20 mg/kg qd administered through oral gavage for 30 days (reference value: 133.1 +/- 13.1 IU/L); assay type: toxicity, organism-based; conditions: in vivo, 720 h
Mus musculus [16] = assay: Antihyperglycemic activity in overnight fasted STZ-induced type 2 dibetic C57BL/6 mouse assessed as decrease in blood glucose level at 20 mg/kg, po administered 30 mins prior to glucose challenge measured after 15 to 120 mins by OGTT method; assay type: functional, organism-based; in short: as §4
Mus musculus [17] = assay: Hepatotoxicity in ICR mouse assessed as total bilirubin levels in serum at 20 mg/kg qd administered through oral gavage for 30 days (reference value: 4.1 +/- 0.4 IU/L); assay type: toxicity, organism-based; conditions: in vivo, 720 h
Mus musculus [18] = assay: Hepatotoxicity in ICR mouse assessed as alanine aminotransferase levels in serum at 20 mg/kg qd administered through oral gavage for 30 days (reference value: 35 +/- 4.3 IU/L); assay type: toxicity, organism-based; conditions: in vivo, 720 h

T1 sequence (O14842 whole entry): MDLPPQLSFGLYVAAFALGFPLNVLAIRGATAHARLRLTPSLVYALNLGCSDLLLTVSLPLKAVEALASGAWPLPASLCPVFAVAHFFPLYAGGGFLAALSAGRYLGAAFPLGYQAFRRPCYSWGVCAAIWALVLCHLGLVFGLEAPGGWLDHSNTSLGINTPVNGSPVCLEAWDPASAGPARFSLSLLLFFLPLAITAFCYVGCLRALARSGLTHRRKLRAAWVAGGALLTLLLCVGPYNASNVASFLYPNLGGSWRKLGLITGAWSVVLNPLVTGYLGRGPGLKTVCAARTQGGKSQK

SMILES	Activity [1]	Activity [2]	also measured
Cc1nc(-c2cccc(C(F)(F)F)c2)sc1COc1ccc2c(c1)OCC2CC(=O)O (stereo not drawn)	35.7%	–	–
O=C(O)CC1COc2cc(OCc3ncc(-c4ccccc4)s3)ccc21 (stereo not drawn)	5.26%	19.8%	–
O=C(O)CC1COc2cc(OCc3nc(-c4ccccc4)cs3)ccc21 (stereo not drawn)	0.16%	0.23%	–
Cc1nc(-c2ccsc2)sc1COc1ccc2c(c1)OCC2CC(=O)O (stereo not drawn)	56.5%	–	EC50 [3]: 68.5 nM; Activity (Mus musculus [4]): Active
Cc1ccc(-c2nc(C)c(COc3ccc4c(c3)OCC4CC(=O)O)s2)cc1 (stereo not drawn)	54.9%	–	EC50 [3]: 73.5 nM; Activity (Mus musculus [4]): Active; Activity (Mus musculus [5]): Active
Cc1ccccc1-c1nc(C)c(COc2ccc3c(c2)OCC3CC(=O)O)s1 (stereo not drawn)	10.7%	–	–
O=C(O)CC1COc2cc(OCc3ncc(-c4ccccc4)o3)ccc21 (stereo not drawn)	2.34%	10.2%	–
COc1cc(OC)cc(-c2nc(C)c(COc3ccc4c(c3)OCC4CC(=O)O)s2)c1 (stereo not drawn)	17.5%	–	–
Cc1nc(-c2ccc(C(F)(F)F)cc2)sc1COc1ccc2c(c1)OCC2CC(=O)O (stereo not drawn)	50.4%	–	EC50 [3]: 96.7 nM
Cc1nc(-c2ccccc2F)sc1COc1ccc2c(c1)OCC2CC(=O)O (stereo not drawn)	25.8%	–	–
O=C(O)CC1COc2cc(OCc3nnc(-c4ccccc4)o3)ccc21 (stereo not drawn)	1.54%	6.31%	–
O=C(O)CC1COc2cc(OCc3cc(-c4ccccc4)on3)ccc21 (stereo not drawn)	0.84%	1.67%	–
COc1cc(-c2nc(C)c(COc3ccc4c(c3)OCC4CC(=O)O)s2)cc(OC)c1OC (stereo not drawn)	7.47%	–	–
Cc1nc(-c2cccc(F)c2)sc1COc1ccc2c(c1)OCC2CC(=O)O (stereo not drawn)	56.9%	–	EC50 [3]: 64.8 nM; Activity (Mus musculus [4]): Active; Activity (Mus musculus [5]): Active
O=C(O)CC1COc2cc(OCc3cn(-c4ccccc4)nn3)ccc21 (stereo not drawn)	–	0.89%	–
Cc1nc(-c2ccccc2C(F)(F)F)sc1COc1ccc2c(c1)OCC2CC(=O)O (stereo not drawn)	7.76%	–	–
Cc1nc(-c2cccc(Cl)c2)sc1COc1ccc2c(c1)OCC2CC(=O)O (stereo not drawn)	43%	–	EC50 [3]: 138 nM

SMILES	Activity [1]	Activity [2]	also measured
COc1ccc(-c2nc(C)c(COc3ccc4c(c3)OCC4CC(=O)O)s2)cc1 (stereo not drawn)	46.8%	–	EC50 [3]: 123 nM
Cc1nc(-c2cccs2)sc1COc1ccc2c(c1)OCC2CC(=O)O (stereo not drawn)	35.1%	–	–
Cc1nc(-c2ccccc2)sc1COc1ccc2c(c1)OCC2CC(=O)O (stereo not drawn)	54.8%	67.4%	Activity (Mus musculus [4]): Active
Cc1nc(-c2ccccc2Cl)sc1COc1ccc2c(c1)OCC2CC(=O)O (stereo not drawn)	12.4%	–	–
Cc1nc(-c2ccccc2)oc1COc1ccc2c(c1)OCC2CC(=O)O (stereo not drawn)	7.15%	21.2%	–
Cc1nc(-c2ccc(F)cc2)sc1COc1ccc2c(c1)OCC2CC(=O)O (stereo not drawn)	61.6%	–	EC50 [3]: 48.7 nM; Activity (Mus musculus [6]): 141.8 IU/L; Activity (Mus musculus [7]): Non-toxic; Activity (Mus musculus [8]): Active; Activity (Mus musculus [9]): 4 IU/L; Activity (Mus musculus [4]): Active; Activity (Mus musculus [10]): Dose-dependent effect; Activity (Mus musculus [5]): Active; Activity (Mus musculus [11]): 37.5 IU/L; Activity (Mus musculus [12]): Active
Cc1nc(-c2cc3ccccc3o2)sc1COc1ccc2c(c1)OCC2CC(=O)O (stereo not drawn)	14.8%	–	–
O=C(O)CC1COc2cc(OCc3csc(-c4ccccc4)n3)ccc21 (stereo not drawn)	0.15%	5.67%	–
COc1ccc(Cl)cc1C(=O)NCCc1ccc(S(=O)(=O)NC(=O)NC2CCCCC2)cc1 [GLYBURIDE]	–	–	Activity (Mus musculus [13]): Toxic
Cc1cc(COc2ccc3c(c2)OCC3CC(=O)O)nn1-c1ccccc1 (stereo not drawn)	0.98%	1.23%	–
Cc1cccc(-c2nc(C)c(COc3ccc4c(c3)OCC4CC(=O)O)s2)c1 (stereo not drawn)	47.2%	–	EC50 [3]: 119 nM
O=C(O)CC1COc2cc(OCc3nnc(-c4ccccc4)s3)ccc21 (stereo not drawn)	3.36%	13.7%	–
Cc1cc(OCCCS(C)(=O)=O)cc(C)c1-c1cccc(COc2ccc3c(c2)OC[C@H]3CC(=O)O)c1 [FASIGLIFAM]	–	–	Activity (Mus musculus [14]): Active; Activity (Mus musculus [15]): 181.1 IU/L; Activity (Mus musculus [16]): Active; Activity (Mus musculus [17]): 4 IU/L; Activity (Mus musculus [18]): 48.3 IU/L
Cc1nc(-c2cccc3ccccc23)sc1COc1ccc2c(c1)OCC2CC(=O)O (stereo not drawn)	8.53%	–	–
Cc1nc(-c2ccc(Cl)cc2)sc1COc1ccc2c(c1)OCC2CC(=O)O (stereo not drawn)	53.4%	–	EC50 [3]: 85.6 nM; Activity (Mus musculus [4]): Active; Activity (Mus musculus [5]): Active
Cc1nc(-c2ccc(Cl)s2)sc1COc1ccc2c(c1)OCC2CC(=O)O (stereo not drawn)	8.34%	–	–
